Source: PubChem BioAssay
The list is not random: actives were taken first. Their share in the collection is about 3.2%.
mABHD4 FP: inhibitors of mouse ABHD4 | Q8VD66 | purified mABHD4, FP-Rh probe fluorescence polarization | 370,000 tested, 0.54% active | inhibition, % at 8.92 µM | AID 720543;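 active = inhibition exceeding the mean over every tested compound plus 3 SD, cut at about 30% in these data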
Target sequence (Q8VD66 whole entry, looked up): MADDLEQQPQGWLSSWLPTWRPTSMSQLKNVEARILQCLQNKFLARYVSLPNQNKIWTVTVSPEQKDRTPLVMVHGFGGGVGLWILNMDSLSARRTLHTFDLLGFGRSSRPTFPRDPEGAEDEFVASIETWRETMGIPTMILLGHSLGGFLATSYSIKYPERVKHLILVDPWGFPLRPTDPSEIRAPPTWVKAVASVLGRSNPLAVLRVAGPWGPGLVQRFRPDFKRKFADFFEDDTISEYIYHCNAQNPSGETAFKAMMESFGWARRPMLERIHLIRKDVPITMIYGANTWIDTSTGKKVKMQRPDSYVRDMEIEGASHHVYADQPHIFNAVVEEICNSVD
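Assay system: Wild-type mouse ABHD4 protein | Medium: HEPES pH 7.0 buffer, 150 mM NaCl, 0.01% Pluronic F-127 | Incubation: Enzyme–compound pre-incubation 45 min, then probe 60 min, both 25 °C | Technique: Fluorescence polarization with parallel and perpendicular emission, 525/598 nm | Evaluation: % inhibition of FP-Rh probe binding versus controls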
DAGLB inh: diacylglycerol lipase beta (human) inhibition. Q8NCG7. HEK293T DAGLB membrane lysate, EnzChek fluorogenic substrate. inhibition, % at 5.17 µM. 340,000 tested, 0.059% active; in the data active = inhibition above about 34%
rCAG binder: molecules binding r(CAG) RNA repeats; inhibition, % at 3 µM; 370,000 tested, 1.3% active; r(CAG) RNA repeat, TO-PRO-1 dye displacement fluorescence; AID 651821;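 active = inhibition above the plate cutoff, the mean of all test compounds on that plate plus 3 SD, cut at about 35% in these data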;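 also: higher means more dye released from RNA so lower well fluorescence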
HTRA1 inh: HTRA1 (human) protease inhibition; Q92743; recombinant HTRA1, FP-rhodamine activity-based probe, fluorescence polarization; inhibition, % at 5.96 µM; 340,000 tested, 0.5% active; in the data active = inhibition above about 36%
PRMT1 inh: PRMT1 (human) inhibition, primary screen. Q99873. recombinant PRMT1, activity-based probe fluorescence polarization. inhibition, % at 2.79 µM. 370,000 tested, 1.3% active. AID 652257;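 active = inhibition above about 21% made by adding two undisclosed values, limit read from the data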
Target sequence (Q99873 whole entry, looked up): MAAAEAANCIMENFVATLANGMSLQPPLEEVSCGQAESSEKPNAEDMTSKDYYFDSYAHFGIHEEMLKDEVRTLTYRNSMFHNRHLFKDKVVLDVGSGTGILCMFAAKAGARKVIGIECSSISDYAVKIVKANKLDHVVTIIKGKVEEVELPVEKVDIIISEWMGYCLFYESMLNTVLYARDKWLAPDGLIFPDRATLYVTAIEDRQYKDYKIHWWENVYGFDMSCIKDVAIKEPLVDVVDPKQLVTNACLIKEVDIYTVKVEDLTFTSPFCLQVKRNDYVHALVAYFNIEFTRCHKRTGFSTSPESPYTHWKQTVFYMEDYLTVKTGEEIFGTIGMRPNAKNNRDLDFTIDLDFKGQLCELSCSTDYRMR
LEDGF integ inh: blocks HIV-1 LEDGF/p75-dependent DNA integration; TR-FRET IN-LEDGF/p75 DNA integration, Eu/Cy5; inhibition, % at 3.7 µM; 370,000 tested, 0.64% active;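 active = inhibition above the screen-wide mean plus 3 SD, cut at about 13% in these data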;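 also: signal is the Cy5 over europium emission ratio at 671 and 618 nm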
HTRA1 inh conf: confirmation of human HTRA1 inhibitors. shares compounds with HTRA1 inh. inhibition, % at 5.96 µM. recombinant HTRA1, FP-rhodamine activity-based probe, fluorescence polarization. 1,600 tested, 66% active;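 active = mean inhibition over three repeats above a set limit taken from the earlier primary screen, cut at about 37% in these data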;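 also: inhibitors block probe binding so polarization drops and inhibition rises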
Of the large screens only hits and unclear results are named; the others gave an inactive call (follow-up assays come after a bar, where shown).

Oc1c(I)cc(Cl)c2cccnc12	HTRA1 inh 53.8 | HTRA1 inh conf 87.0
Oc1c(CN2CCCCC2)cc(Br)c2cccnc12	HTRA1 inh 71.0 | HTRA1 inh conf 72.3
CNS(=O)(=O)c1cccc(C(=O)OCC(=O)c2ccc3[nH]c(=O)[nH]c3c2)c1	none
O=c1cc(-c2ccc(O)cc2)oc2cc(O)cc(O)c12	none
Cc1ccc(C(=O)N/N=C/c2c(O)ccc3ccccc23)cn1	HTRA1 inh 62 | HTRA1 inh conf 49
Cc1cc(C)c(S(=O)(=O)/N=C2/C=C(SCC(=O)O)C(=O)c3ccccc32)cc1C	HTRA1 inh 54 (no result: mABHD4 FP, rCAG binder, PRMT1 inh, LEDGF integ inh) | HTRA1 inh conf inactive
CC(=O)N(C)C1=C(N2CCOCC2)C(=O)c2ccccc2C1=O	none (no result: mABHD4 FP, rCAG binder, PRMT1 inh, LEDGF integ inh)
Cc1c(OCC(=O)NC(Cc2ccc(Cl)cc2)C(=O)O)ccc2c(-c3ccccc3)cc(=O)oc12 (stereo unspecified)	none
O=C1C(Cl)=C(N2CCCCC2)C(=O)C(Cl)=C1c1cnc(N2CCCCC2)s1	HTRA1 inh 71 (no result: mABHD4 FP, rCAG binder, PRMT1 inh, LEDGF integ inh) | HTRA1 inh conf inactive
Cc1ccc(Nc2c(-c3ccccn3)nc3cccc(C)n23)cc1	HTRA1 inh 62 | HTRA1 inh conf 67
CCOc1ccc(N=Cc2ccc(N(C)C)cc2)c(O)c1	HTRA1 inh 56.7 (no result: mABHD4 FP, rCAG binder, PRMT1 inh, LEDGF integ inh) | HTRA1 inh conf 57.0
NS(=O)(=O)c1cccc(C(=O)NC2CCSc3ccccc32)c1 (stereo unspecified)	none
O=C(CN1C(=O)NC2(CCCC2)C1=O)Nc1cc(C(F)(F)F)ccc1N1CCCCC1	none
Brc1ccc(C=Nc2ccc(Nc3ccccc3)cc2)s1	HTRA1 inh 73 (no result: mABHD4 FP, rCAG binder, PRMT1 inh, LEDGF integ inh) | HTRA1 inh conf 94
O=c1cc2oc3cc(O)c(O)cc3c(-c3ccccc3O)c-2cc1O	HTRA1 inh 60 (no result: mABHD4 FP, rCAG binder, PRMT1 inh, LEDGF integ inh) | HTRA1 inh conf 127
CC(CC(=O)c1cccs1)CC(=O)c1cccs1	none
Cc1nc(N)nc(N)c1-c1ccc([N+](=O)[O-])cc1	none
CCCC(C)NC(=O)CSCc1ccc(OC)cc1 (stereo unspecified)	none
CCc1cccc(CC)c1NC(=S)NCCc1ccc(O)c(O)c1	HTRA1 inh 67 | HTRA1 inh conf 78
O=C1c2ccccc2-c2onc3ccc(NCc4ccco4)c1c23	HTRA1 inh 117.1 (no result: mABHD4 FP, rCAG binder, PRMT1 inh, LEDGF integ inh) | HTRA1 inh conf 108.4
O=[N+]([O-])c1cc(Cl)c2cccnc2c1O	HTRA1 inh 42.6 | HTRA1 inh conf 51.6
CC[n+]1ccc(C)c2cc(SC(F)(F)F)ccc21	HTRA1 inh 36 (no result: mABHD4 FP, rCAG binder, PRMT1 inh, LEDGF integ inh) | HTRA1 inh conf inactive
COc1ccc(S(=O)(=O)Nc2cccc(F)c2)cc1C	none
Cc1sc2nc(C3CC3)nc(NCCNS(=O)(=O)c3ccccc3)c2c1C	none
Cc1cc(Cl)ccc1OCCCC(=O)NNC(=O)c1ccccc1O	HTRA1 inh 39 | HTRA1 inh conf 52
CCc1noc(C)c1C(=O)N(C)CC(=O)Nc1ccccc1Br	none
Cc1ccc(/C=C2\SC(=S)N(/N=C/c3cc([N+](=O)[O-])ccc3O)C2=O)o1	HTRA1 inh 48.8 (no result: mABHD4 FP, rCAG binder, PRMT1 inh, LEDGF integ inh) | HTRA1 inh conf 38.5
CN(C)c1ccc(NC(=O)c2cccc(C(=O)Nc3ccc(N(C)C)cc3)n2)cc1	HTRA1 inh 44 | HTRA1 inh conf 65
COc1ccc(C/C(C)=N/NC(=O)c2cccnc2)cc1	none
Oc1c(C(c2ccccn2)N2CCCCC2)cc(Cl)c2cccnc12 (stereo unspecified)	HTRA1 inh 53 | HTRA1 inh conf 55
CCCn1c(Nc2nc3ccccc3n2C)nc2ccccc21	HTRA1 inh 39 | HTRA1 inh conf 47
Cc1c2cc[n+](CCN3CCCCC3)cc2c(C)c2c1[nH]c1ccc(O)cc12	HTRA1 inh 41 (no result: mABHD4 FP, rCAG binder, PRMT1 inh, LEDGF integ inh) | HTRA1 inh conf 55
Cc1cc(N2CCOCC2)ccc1/C=C1\SC(=O)N(C(C)C)C1=O	none
CN1OC[C@@H]2CN[C@H](c3ccc(-n4ccnc4)cc3)C[C@@H]21	none (no result: DAGLB inh, HTRA1 inh)
CCc1ccc(Nc2n[n+](-c3ccccc3)c(-c3ccc(C(=O)O)cc3)s2)cc1	none
Cn1nccc1C(=O)N/N=C/c1c(O)ccc2ccccc12	HTRA1 inh 55 | HTRA1 inh conf 54
O=C(NCC1CCCO1)C(C(=O)c1ccccc1)n1ccccc1=O (stereo unspecified)	none
COc1ccc(C)cc1NS(=O)(=O)c1ccc2c(c1)N(C(C)=O)CCO2	none
CCn1c(CSc2nc3ccccc3s2)nnc1SCC(=O)c1ccc(O)c(O)c1	HTRA1 inh 55 | HTRA1 inh conf 86
Cc1ccc2cc(/C=N/NC(=O)c3ccc(F)cc3)c(Cl)nc2c1	none
Oc1ccc(N=Cc2ccc(O)c(O)c2)cc1	HTRA1 inh 57 (no result: mABHD4 FP, rCAG binder, PRMT1 inh, LEDGF integ inh) | HTRA1 inh conf 52
O=C1C=C(Nc2ccc(O)cc2)C(=O)c2ccccc21	HTRA1 inh 37.4 | HTRA1 inh conf inactive
Cc1ccccc1-c1cc(=O)c2c(O)cccc2o1	none
Fc1cccc(NC(=S)NNc2c3ccccc3nc3ccccc23)c1	HTRA1 inh 36 | HTRA1 inh conf inactive
CCOC(=O)c1[nH]c2ccc(C)cc2c1NC(=O)CN1CCCCC1	none
CCCC(=O)Nc1nc2ccc(OCC)cc2s1	none
CN(C)CCCNc1cc(C(C)(C)C)nc2c(-c3ccccc3)cnn12	HTRA1 inh 36 | HTRA1 inh conf inactive
O=C(CSc1nnc(CNc2ccc(Cl)cc2)o1)Nc1nc2c(s1)CCCC2	HTRA1 inh 38 | HTRA1 inh conf inactive
CCN(CC)c1cccc(OC2=NS(=O)(=O)c3ccccc32)c1	mABHD4 FP 88, HTRA1 inh 46 | HTRA1 inh conf inactive
COc1ccc(-n2c(=S)[nH]c3cc(C(=O)Nc4ccccc4OC)ccc3c2=O)c(OC)c1	none
Cc1cc(S(=O)(=O)NCC(c2ccc(F)cc2)N2CCN(C)CC2)ccc1F (stereo unspecified)	none
CN1/C(=C/C=C/c2n(C)c3cc([N+](=O)[O-])c([N+](=O)[O-])cc3[n+]2C)C(C)(C)c2ccccc21	HTRA1 inh 42 | HTRA1 inh conf 41
Oc1ccc(N=Nc2ccc3c(c2)OCCO3)c2cccnc12	HTRA1 inh 50 | HTRA1 inh conf 69
Cc1ccc2ccc(C(Nc3cccc(C(F)(F)F)c3)c3cccnc3)c(O)c2n1 (stereo unspecified)	HTRA1 inh 54 | HTRA1 inh conf 61
CC1=CC(C)(C)N(C(=O)CNC2CCCCC2)c2cc(C)ccc21	none
CCC(=C(c1ccc(OC)cc1)c1ccc(OC)cc1)c1cn(CC(O)CN2CCN(C)CC2)c2ccccc12 (stereo unspecified)	HTRA1 inh 37 | HTRA1 inh conf 39
